Hits are enriched below; roughly 2.1% of the tested compounds scored in any of these assays.
HKDC1 inh: blocks human hexokinase HKDC1 activity | recombinant HKDC1, G6PDH/diaphorase resazurin coupled fluorescence | inhibition, % at 20 µM | 340,000 tested, 0.16% active | AID 493160;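 active = inhibition above about 35% when tested at 20 µM, limit read from the data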;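 note: plate controls were DMSO wells with enzyme for no effect and DMSO wells lacking enzyme for full effect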
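Assay system – recombinant HKDC1 (HK5) hexokinase enzyme, produced in-house · Input – HKDC1 at 5 µg/mL · Reagent – glucose plus 1 mM ATP as hexokinase substrates · Timing – 90 min reaction incubation at room temperature, dark · Measured by – G6PDH/diaphorase-coupled fluorescence, 1 mM NADP, 100 µM resazurin, 525/613 nm · Benchmarks – DMSO-enzyme wells negative, buffer-substituted wells positive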
UCH37 DUB inh: blocks the human deubiquitinase UCH37. purified proteasome/UCH37, Ub-AMC cleavage fluorescence. inhibition, % (test concentration not listed). 330,000 tested, 0.33% active;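 active = mean inhibition over replicate wells above about 20%, limit read from the data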;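 note: 0% = compound-free wells with enzyme and 100% = wells lacking proteasome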
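Test system – human UCH37 enzyme supplied as purified proteasome complex · Incubation – 30 min preincubation with enzyme, 25 min cleavage at room temperature · Detection – AMC fluorescence from Ub-AMC cleavage, excitation 355 nm, emission 460 nm · Benchmarks – no-proteasome wells (full inhibition) and compound-free wells (no inhibition)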
Cardio protect: modulators protecting cardiomyocytes from myocardial damage; H9c2 cardiomyocytes, H2O2 injury protection, ATPLite, 2 h; protection from H2O2 cell death, % at 20 µM; 360,000 tested, 0.63% active; AID 588492;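 active = compounds giving at least 50% protection of heart cells from peroxide-induced death in the single-dose screen, raw or plate-pattern-corrected value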;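 note: 0% = DMSO wells with peroxide and 100% = DMSO wells without peroxide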
aDG glyco up: increases alpha dystroglycan glycosylation. AID 624168. Pro5-aDG cells, alpha-DG glycosylation AlphaScreen (IIH6); 0% Pro5, 100% B10-LARGE cell signal. activation, % at 10 µM. 360,000 tested, 0.22% active;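 active = activation of at least 8% versus controls, or a plate z-score of at least 8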;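 note: Pro5 are CHO cells carrying HIG-tagged alpha-DG that lacks glycosylation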
PfG6PD inh: PfG6PD (Plasmodium falciparum) enzyme inhibition; PfGluPho enzyme, NADPH resazurin-diaphorase fluorescence; 350,000 tested, 0.78% active; inhibition, % at 20 µM;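 active = inhibition reaching at least a set limit at 20 µM in the primary screen, cut at about 59% in these data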;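 note: 0% = DMSO wells with substrate and 100% = DMSO wells lacking glucose-6-phosphate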
Beta2AR agonist: activates human beta-2 adrenergic receptor causing internalization. P07550. Am2.2-beta2AR cells, FAP receptor internalization, flow cytometry. response, % (concentration not given with the values). 340,000 tested, 0.43% active. AID 504454;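 active = response above a set limit, near 3 SD of response in nonfluorescent compounds, cut at about 42% in these data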
Target sequence (P07550 whole entry, looked up): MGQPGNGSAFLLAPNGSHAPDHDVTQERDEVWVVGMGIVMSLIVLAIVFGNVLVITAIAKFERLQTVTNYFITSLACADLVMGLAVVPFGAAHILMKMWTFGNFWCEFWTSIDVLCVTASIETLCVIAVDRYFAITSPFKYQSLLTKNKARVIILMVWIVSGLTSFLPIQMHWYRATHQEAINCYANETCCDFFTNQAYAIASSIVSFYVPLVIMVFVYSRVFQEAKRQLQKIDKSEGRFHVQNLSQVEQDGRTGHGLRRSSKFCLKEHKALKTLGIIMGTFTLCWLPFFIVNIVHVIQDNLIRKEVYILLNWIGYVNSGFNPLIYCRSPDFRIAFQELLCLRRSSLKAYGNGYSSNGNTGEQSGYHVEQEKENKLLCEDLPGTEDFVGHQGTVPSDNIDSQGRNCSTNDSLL
Beta2AR ag CP1: activates human beta-2 adrenergic receptor | 1,100 tested, 25% active | Am2.2-beta2AR cells, FAP surface receptor, flow cytometry; hits give low values | AID 540358 | shares compounds with Beta2AR agonist | percent response (surface receptor), % at 10 µM;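 active = surface receptor percent response at or below 58%, roughly 3 SD from nonfluorescent compounds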
FAP fluor counter: flagged in Am2.2 fluorescence counterscreen for beta-2AR agonists; shares compounds with Beta2AR agonist; Am2.2 cells, FAP fluorogen flow cytometry; hits give low values; calls only at 10 µM; 1,100 tested, under 10 active;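 active = percent response below a set limit in fluorescence channel 1 and below 50% in channel 8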
* = called active by the depositor; i = inactive; / = not tested or not shown; + = active, no number.

SMILES	HKDC1 inh	UCH37 DUB inh	Cardio protect	aDG glyco up	PfG6PD inh	Beta2AR agonist	Beta2AR ag CP1	FAP fluor counter
Brc1ccc2c(c1)C(OC1CN3CCC1CC3)c1ccccc1CS2 (configuration not stated)	8.7	10.2	-24.2	4.5	20.6	50.0*	76.8	i
COc1ccc(OC)c(NC2=NCCS2)c1	-3.2	-11.2	2.9	-0.2	5.1	-7.9	/	/
CCCCCCn1c(O)c(C=Nc2c(C)n(C)n(-c3ccccc3)c2=O)c(=O)[nH]c1=O	-1.7	-0.2	1.6	0.1	6.7	48.5*	47.7*	i
COc1cc(C(O)CNC(C)C)cc(F)c1OC (configuration not stated)	-6.8	5.0	2.7	-0.4	9.1	0.9	112.5	i
Cc1nc2ccccc2c(=O)n1-c1ccc(Cl)c(Cl)c1	-3.4	-2.0	5.4	0.1	6.9	1.3	/	/
COc1ccc(CC2NCC(O)C2OC(C)=O)cc1 (configuration not stated)	0.2	/	-2.2	-0.5	13.3	110.4*	20.0*	+
NC(=N[N+](=O)[O-])N1CCN(C(=O)c2ccccn2)CC1	/	1.1	/	/	/	/	/	/
COc1ccc(OC)c2c1CCC1NCCOC21 (configuration not stated)	6.0	5.1	7.0	0.0	-0.6	1.0	110.5	i
CCOc1cc(CNC(C)C(O)c2ccccc2)cc(Cl)c1OCC (configuration not stated)	-1.3	2.6	-3.1	1.0	5.5	0.1	112.2	i
CC(C)(C)NC(=S)N=C(N)N[N+](=O)[O-]	/	2.8	/	/	/	/	/	/
COc1ccc(CC(C)NCCC(c2ccccc2)c2ccccc2)cc1 (configuration not stated)	-3.1	0.8	-16.1	0.5	-7.8	20.9	105.5	i
CC(=O)OC(C)(C)/C=C/C(=O)C(C)(O)C1C(O)CC2(C)C3CC=C4C(CC(O)C(=O)C4(C)C)C3(C)C(=O)CC12C (configuration not stated)	1.0	/	2.8	1.2	14.6	16.4	/	/
Oc1cccc(C=NNP(=S)(c2ccccc2)c2ccccc2)c1	/	1.3	/	/	/	/	/	/
CCCCNC(C)Cc1ccccc1 (configuration not stated)	-3.3	0.3	5.8	0.1	0.2	-2.1	/	/
O=C(NN=CC1C(=O)NC(=S)N(c2ccccc2)C1=O)c1cc(Br)c(O)c(Br)c1 (configuration not stated)	/	-1.5	/	/	/	/	/	/
O=[As](O)(O)c1ccc(N=Nc2ccc(O)cc2)cc1	1.4	20.0	-3.9	0.2	-10.7	3.4	/	/
NC(N)=NN=Cc1ccc(N2CCOCC2)cc1	/	-80.2	/	/	/	/	/	/
COc1ccc(OC)c([C@@H](O)[C@H](C)NC(C)(C)C)c1	-2.5	-0.8	2.9	-0.1	-9.9	-4.7	121.0	i
CC(NCc1ccc(Cl)c(Cl)c1)C(O)c1ccccc1 (configuration not stated)	-5.8	-0.9	-7.5	0.4	-4.3	4.1	85.4	i
CN1C2CCC1CC(OC(=O)c1cccc(O)c1)C2 (configuration not stated)	-9.6	/	4.2	0.2	14.7	-0.6	/	/
Oc1ccc(C=NNP(=S)(c2ccccc2)c2ccccc2)cc1	/	3.8	/	/	/	/	/	/
COc1ccc(/C=C2\C(=NO)C3CCN2CC3)cc1	/	2.4	/	/	/	/	/	/
CCC12CN3CCN(CC(C3)C1=NNC(=O)c1ccncc1)C2	/	-0.7	/	/	/	/	/	/
CCNCC(O)c1cccc(O)c1 (configuration not stated)	-7.6	1.2	-0.7	-0.1	18.2	-7.2	106.3	i
CCOC(=O)c1c(N=CC2C(=O)NC(=S)NC2=O)sc2c1CCC2	/	3.8	/	/	/	/	/	/
O=C(NN=CC1C(=O)NC(=S)N(c2ccccc2)C1=O)c1ccc(O)cc1 (configuration not stated)	/	0.7	/	/	/	/	/	/
